{"source": "ChEMBL document CHEMBL1155043", "about": "“Complexation of the anti-Trypanosoma cruzi drug benznidazole improves solubility and efficacy” (J Med Chem, 2008)", "key": {"[1]": {"system": "Trypanosoma cruzi", "test": "Antitrypanosomal activity against Trypanosoma cruzi Y infected in Swiss mouse assessed as survivality at 385 umol/kg, po for 1 day after 15 days", "assay_type": "functional", "how_it_was_run": "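Female Swiss mice, 5-6 weeks old, infected intraperitoneally with 1.0 × 10^3 Y-strain bloodstream trypomastigotes. A single oral dose in PBS was given only on the first day after infection. Groups of six, with infected controls. Survival was followed, and parasitemia was counted as motile trypomastigotes in 5 µL tail blood.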"}, "[2]": {"system": "Trypanosoma cruzi", "test": "Antiproliferative activity against Trypanosoma cruzi Y epimastigotes assessed as number of motile forms at 0.5 mM after 24 hrs by hemocytometer", "assay_type": "functional", "details": "read-out: GI", "how_it_was_run": "(§1)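 Y strain epimastigotes grown in Schneider's medium with 20% fetal calf serum, taken in exponential phase, PBS-washed, resuspended to 2.0 × 10^6/mL. Plated in triplicate with compound diluted in PBS, incubated at 37 °C, 5% CO2. Motile forms counted by hemocytometer; % growth inhibition = {1 - [(LDt - LDt0)/(LCt - LCt0)]} × 100 against untreated wells.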"}, "[3]": {"system": "Trypanosoma cruzi", "test": "Antitrypanosomal activity against Trypanosoma cruzi Y infected in Swiss mouse assessed as decrease in parasitemia at 385 umol/kg, po after 15 consecutive days", "assay_type": "functional, organism-based"}, "[4]": {"system": "V79", "test": "Cytotoxicity against chinese hamster V79 cells", "assay_type": "cell-based", "details": "Cricetulus griseus"}, "[5]": {"system": "Trypanosoma cruzi", "test": "Antiproliferative activity against Trypanosoma cruzi Y epimastigotes assessed as number of motile forms at 0.5 mM after 1 hr by hemocytometer", "assay_type": "functional", "details": "read-out: GI", "how_it_was_run": "as §1"}, "[6]": {"test": "Aqueous solubility at pH 6.5", "assay_type": "physicochemical", "how_it_was_run": "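Solubility measured in a bio-relevant medium simulating fasted proximal small intestine: 3 mM sodium taurocholate, 0.75 mM lecithin, KH2PO4, KCl, pH 6.5, 37 °C. Excess compound stirred 24 h in 5 mL, filtered through 0.45 µm, diluted, and quantified by UV-vis at 323 nm (ε = 4.5 × 10^3 M-1 cm-1), in triplicate.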"}, "[7]": {"system": "Trypanosoma cruzi", "test": "Antitrypanosomal activity against Trypanosoma cruzi Y infected in Swiss mouse assessed as survivality at 385 umol/kg, po after 15 consecutive days", "assay_type": "functional", "how_it_was_run": "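Female Swiss mice, 5-6 weeks old, infected intraperitoneally with 1.0 × 10^3 Y-strain bloodstream trypomastigotes from an infected mouse. Oral dosing once daily in PBS for 15 consecutive days. Groups of six; untreated or PBS-only infected controls. Parasitemia counted as motile trypomastigotes in 5 µL tail blood, and survival of the treated animals recorded.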"}, "[8]": {"system": "Trypanosoma cruzi", "test": "Antiproliferative activity against Trypanosoma cruzi Y epimastigotes assessed as number of motile forms at 0.1 mM after 24 hrs by hemocytometer", "assay_type": "functional", "details": "read-out: GI", "how_it_was_run": "as §1"}, "[9]": {"system": "Trypanosoma cruzi", "test": "Antiproliferative activity against Trypanosoma cruzi Y epimastigotes assessed as number of motile forms at 1 mM after 1 hr by hemocytometer", "assay_type": "functional", "details": "read-out: GI", "how_it_was_run": "as §1"}, "[10]": {"system": "Trypanosoma cruzi", "test": "Antiproliferative activity against Trypanosoma cruzi Y epimastigotes assessed as number of motile forms at 0.1 mM after 1 hr by hemocytometer", "assay_type": "functional", "details": "read-out: GI", "how_it_was_run": "as §1"}, "[11]": {"system": "Trypanosoma cruzi", "test": "Antitrypanosomal activity against bloodstream trypomastigote of Trypanosoma cruzi Y assessed as number of motile forms after 1 hr by hemocytometer", "assay_type": "functional, organism-based", "how_it_was_run": "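Bloodstream trypomastigotes (Y strain) taken from mice at peak parasitemia, resuspended to 1.0 × 10^6/mL. Triplicate wells with compound in PBS at 0.1, 0.25, 0.5 and 1.0 mM, 37 °C, 5% CO2, 1 h. Motile forms counted by hemocytometer; % trypanocidal activity = [1 - (LDt/LCt)] × 100 against untreated wells.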"}, "[12]": {"system": "Trypanosoma cruzi", "test": "Antiproliferative activity against Trypanosoma cruzi Y epimastigotes assessed as number of motile forms at 0.1 mM after 4 hrs by hemocytometer", "assay_type": "functional", "details": "read-out: GI", "how_it_was_run": "as §1"}, "[13]": {"system": "Trypanosoma cruzi", "test": "Antitrypanosomal activity against Trypanosoma cruzi Y epimastigotes assessed as number of motile forms after 24 hrs by hemocytometer", "assay_type": "functional, organism-based", "how_it_was_run": "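Y strain epimastigotes in Schneider's medium with 20% FCS, exponential phase, PBS-washed, 2.0 × 10^6/mL. Triplicate wells with compound in PBS at 0.1, 0.25, 0.5 and 1.0 mM, 37 °C, 5% CO2, 24 h. Motile forms counted by hemocytometer; IC50 taken as 50% antiproliferative activity. Mean ± SEM, n = 3.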"}, "[14]": {"system": "Trypanosoma cruzi", "test": "Antiproliferative activity against Trypanosoma cruzi Y epimastigotes assessed as number of motile forms at 1 mM after 4 hrs by hemocytometer", "assay_type": "functional", "details": "read-out: GI", "how_it_was_run": "as §1"}, "[15]": {"system": "Trypanosoma cruzi", "test": "Antiproliferative activity against Trypanosoma cruzi Y epimastigotes assessed as number of motile forms at 1 mM after 24 hrs by hemocytometer", "assay_type": "functional", "details": "read-out: GI", "how_it_was_run": "as §1"}, "[16]": {"system": "Trypanosoma cruzi", "test": "Antiproliferative activity against Trypanosoma cruzi Y epimastigotes assessed as number of motile forms at 0.5 mM after 4 hrs by hemocytometer", "assay_type": "functional", "details": "read-out: GI", "how_it_was_run": "as §1"}, "[17]": {"system": "Trypanosoma cruzi", "test": "Antitrypanosomal activity against Trypanosoma cruzi Y infected in Swiss mouse assessed as survivality at 100 nmol/kg, ip after 15 consecutive days", "assay_type": "functional, organism-based", "how_it_was_run": "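Female Swiss mice, 5-6 weeks old, groups of six, infected ip with 1.0 × 10^3 Y strain bloodstream trypomastigotes. Treated ip in 100 µL PBS daily for 15 consecutive days. Controls were untreated or PBS-only infected mice. Survival followed up to 120 days.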"}}, "note": "pIC50: −log10 of the molar value. Activity calls are given as the source filed them. No cut-off for these calls is given here."}
{"compound": "O=C(Cn1ccnc1[N+](=O)[O-])NCc1ccccc1", "note": "[BENZNIDAZOLE]", "values": [{"measurement": "survival at 385 µmol/kg", "setting": "[1]", "value": 20, "unit": "%"}, {"measurement": "inhibition of growth at 500 µM", "setting": "[2]", "value": 26, "unit": "%"}, {"measurement": "Activity", "setting": "[3]", "value": "Active"}, {"measurement": "pIC50", "setting": "[4]", "value": 2.70}, {"measurement": "inhibition of growth at 500 µM", "setting": "[5]", "value": 0, "unit": "%"}, {"measurement": "solubility", "setting": "[6]", "value": 400, "unit": "µg/mL"}, {"measurement": "survival at 385 µmol/kg", "setting": "[7]", "value": 100, "unit": "%"}, {"measurement": "inhibition of growth at 100 µM", "setting": "[8]", "value": 15, "unit": "%"}, {"measurement": "inhibition of growth at 1000 µM", "setting": "[9]", "value": 7, "unit": "%"}, {"measurement": "inhibition of growth at 100 µM", "setting": "[10]", "value": 0, "unit": "%"}, {"measurement": "pIC50", "setting": "[11]", "value": "< 3.00"}, {"measurement": "inhibition of growth at 100 µM", "setting": "[12]", "value": 11, "unit": "%"}, {"measurement": "pIC50", "setting": "[13]", "value": "< 3.00"}, {"measurement": "inhibition of growth at 1000 µM", "setting": "[14]", "value": 24, "unit": "%"}, {"measurement": "inhibition of growth at 1000 µM", "setting": "[15]", "value": 31, "unit": "%"}, {"measurement": "inhibition of growth at 500 µM", "setting": "[16]", "value": 15, "unit": "%"}, {"measurement": "Activity", "setting": "[17]", "value": "inactive"}]}
